Results on four molecules are retold here after article PMC11044231 (ACS Omega, 2024).

Assay [1] is described as follows: TAOC, total antioxidant capacity. Conditions: read-out: TAOC EC50; concentration that results in an absorbance of 0.500. A digest of the protocol: (§1)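 Cell-free antioxidant assays, with Trolox and ascorbic acid as positive controls. Results are expressed as […] or as Trolox equivalents.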
Assay [2] deals with RAW 264.7 mouse macrophage cell line. It is filed as cell-based. To be noted: RAW264.7, 24 h, read-out: NO Production Inhibition (IC50). The gist of the method: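 NO production inhibition is measured in RAW 264.7 macrophages, with dexamethasone as positive control and the value given as IC50.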
Assay [3] relates to MDA-MB-231S triple-negative breast cancer cell line. Nature of the assay: MTT antiproliferative assay, MDA-MB-231S. Type of assay: cell-based. Conditions: 48 h, read-out: IC50, antiproliferative effect. The gist of the method: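 Antiproliferative test on MDA-MB-231S cells with DMSO as negative (vehicle) control and doxorubicin as positive control. Activity is reported as IC50.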
A general note: Formazan colour is commonly taken as a measure of viable cells.

Assay [4] in a line: ORAC, oxygen radical absorbance capacity. Conditions: trolox equivalent. A digest of the protocol: as §1
The nature of assay [5]: HORAC, hydroxyl radical absorbance capacity. Conditions: trolox equivalent. A digest of the protocol: as §1

Turning to `O=C1O[C@H]([C@@H](O)CO)C(O)=C1O` [ascorbic acid], the EC50 in assay [1] amounted to 244 µM.

On to `C[C@@H]1C[C@H]2[C@@H]3CCC4=CC(=O)C=C[C@]4(C)[C@@]3(F)[C@@H](O)C[C@]2(C)[C@@]1(O)C(=O)CO` [dexametasone, Dexamethasone], for which the IC50 in assay [2] was determined as 16.1 ± 1.02 µM.

As for `COc1cccc2c1C(=O)c1c(O)c3c(c(O)c1C2=O)C[C@@](O)(C(=O)CO)C[C@@H]3O[C@H]1C[C@H](N)[C@H](O)[C@H](C)O1` [doxorubicin], in assay [3], the half-inhibitory concentration (IC50) worked out at 0.07 ± 0.01 µM. Consider `Cc1c(C)c2c(c(C)c1O)CCC(C)(C(=O)O)O2` (stereo not drawn) [trolox], for which, in assay [4], the “ORAC (TE)” value is on record as 1 TE. The “HORAC (TE)” value in assay [5] stood at 1 TE. In addition, in assay [1], the EC50 stood at 143 µM.

Broadly, the EC50 is the midpoint of the concentration-response curve. What is called IC50 is the point on the concentration scale where inhibition reaches its midpoint.
